# Data reported in ChEMBL document CHEMBL4513216, “Probing the Open Global Health Chemical Diversity Library for Multistage-Active Starting Points for Next-Generation Antimalarials” (ACS Infect Dis, 2020).
# Test: Toxicity liver stage against HepG2, at 10uM
# Type: cell-based
# Parameters: test concentration 10 uM, cell line HepG2-A16-CD81EGFP
# Conditions: human, HepG2-A16-CD81EGFP cells; read-out: INHIBITION
# How it was run: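 Uninfected HepG2-A16-CD81EGFP cells, 3 × 10^3 per well, 1536-well, plated on prespotted compound at 10 μM final, parasite-free screening media added to match infected plates; puromycin 10 μM positive, DMSO 0.5% negative; run in parallel with 48 h PbLuc assay at 37 °C, 5% CO2; viability by CellTiter-Glo luminescence, normalized to controls.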
row,SMILES,cytotoxicity at 10 µM
1,Cn1ccc2c(cnc3nc(-c4ccncc4)nn32)c1=O,-4.17%
2,CC(=O)N1CCN(C(=O)C2CCN(c3cccnn3)C2)CC1 (stereo not given),-17.6%
3,COc1ccc(C(C)NC(=O)C2CCN(S(C)(=O)=O)CC2)cc1C (stereo not given),-7.5%
4,CC(=O)N1CCCN(C(=O)NCCc2ccc(Cl)s2)CC1,-2.24%
5,O=C(NC1CC1)c1ccc2ccc(N3CCN(CC4CC4)CC3)n2c1,1.26%
6,CCc1csc(C2CCCN(C(=O)c3ccc4[nH]nnc4c3)C2)n1 (stereo not given),-17.1%
7,CS(=O)(=O)NCCC(=O)NC1CCc2nccn2C1 (stereo not given),9.46%
8,O=C(CC1CC1)N1CCc2ncc(CN3CCOCC3)n2CC1,-80.6%
9,CCc1cc(N[C@H]2CCC[C@H]2CO)n2nccc2n1,-10.1%
10,Cc1ccc(Cc2cnc(C3CCNCC3)cn2)cc1,-31.2%
11,Cn1ncc2c(N3CCCN4CCC[C@H]4C3)nc(C(C)(C)C)nc21,-128%
12,Cc1nn(C)c(C)c1S(=O)(=O)NCC1(C(N)=O)CCOCC1,14.9%
13,O=C1OC2(CCNCC2)CN1CC(=O)N1CCC1c1cccs1 (stereo not given),4.35%
14,COC(=O)c1ccc(CNC2CC(=O)N(Cc3cccc(F)c3)C2)cc1 (stereo not given),4.43%
15,Cc1nc(C(=O)N(C)CC(F)(F)C(F)(F)F)c2ccccn12,2.56%
16,Cc1nc(CN2CCCC2Cn2cncn2)no1 (stereo not given),-7.01%
17,CC(C)c1noc(CN2CCN(C(=O)c3cccc(F)c3)CC2)n1,-4.27%
18,Cn1cncc1C(=O)N1C[C@@H]2CCN(c3cnccn3)C[C@@H]2C1,-96.6%
19,CCc1noc(CN2CCN(CCO)CC2)n1,-6.13%
20,CC(C)(O)c1cn(C2CCN(c3ncccc3Cl)CC2)nn1,-46.4%
21,Cc1ccc(CN2CCc3nnc(COCCN(C)C)n3CC2)o1,2.9%
22,Cn1c(Cn2ccnc2)nnc1C1CCCN(c2ncccn2)C1 (stereo not given),-6.33%
23,Cc1nc(CN2C[C@@H]3CN(C(=O)NC(C)C)C[C@@H]3C2=O)cs1,-76.2%
24,CC(C)[C@@H](C)NC1CCN(c2ccc(-n3ccnc3)cc2)CC1,0.487%
25,CCCN1CCc2nc(SCc3ccccc3F)[nH]c(=O)c2C1,-2.62%
26,CCN(CCNC(=O)c1ccccc1OCCOC)C1CC1,11.7%
27,Cc1ccc(C(=O)O)cc1CNC(=O)CN1CC(C)(C)[C@@](C)(O)C1,-6.03%
28,Cc1ocnc1C(=O)N1CCN(Cc2ccccc2)[C@@H]2CS(=O)(=O)C[C@@H]21,-1.26%

row,SMILES,cytotoxicity at 10 µM
1,CCC(=O)N1CCCc2c(cnn2C)C1,3.12%
2,Cc1noc(C2CCC3(CCN(C(=O)c4cnccn4)CC3)O2)n1 (stereo not given),7.19%
3,O=C([C@@H]1COC[C@H]2CN(C3CCCC3)C[C@H]21)N1CCCCO1,-1.11%
4,CC(C)(C)N1CCN(C(=O)c2cccnc2-n2cncn2)CC1,4.22%
5,CN1CC(C(=O)NCCc2ccc(Br)cc2F)CC1=O (stereo not given),2.43%
6,Cc1c(C(=O)N2CCCC(n3nnc4cc(F)ccc43)C2)cnn1C (stereo not given),-18.3%
7,COC1(CNC(=O)CCCc2ccccc2)CCSC1 (stereo not given),4.68%
8,c1ccc(-c2nnc(CN3C[C@H]4CC[C@@H](C3)N(CC3CCC3)C4)o2)cc1,-8.51%
9,O=C(NCCNc1ccccn1)NCC1CCS(=O)(=O)C1 (stereo not given),1.48%
10,COc1cc(CN(C)C(=O)NC2CC2)ccc1SC,-8.01%
11,O=S(=O)(c1ccccc1)N1CCCCC1c1cc[nH]n1 (stereo not given),7.65%
12,Cc1cc(C(=O)N2CCC3(C2)CN(c2cccnc2)C(=O)CN3C)[nH]n1 (stereo not given),5.2%
13,CC(C)(C)N1CC(c2ncc(-c3ccc4c(c3)OCCO4)[nH]2)CC1=O (stereo not given),6.19%
14,c1ccc(CN2CCC(NCCc3ccc4c(c3)CCO4)CC2)nc1,3.73%
15,CC(CNC(=O)Nc1ccc(C#N)cc1)N1CCc2ccccc21 (stereo not given),-5.71%
16,COc1cccc2c1OCC(C(=O)N1Cc3ccccc3C1)C2 (stereo not given),3.16%
17,Cc1cnc(C(=O)N2CCc3ncnc(C)c3CC2)cn1,-6.51%
18,COc1c(CNC2CCN(c3ncccn3)CC2)c(C(C)C)nn1C,-4.81%
19,O=C1CO[C@@H]2CN(Cc3cccs3)C[C@H]2N1CC1CC1,-2.32%
20,COc1ccc(-c2nccc(C3CCCN3C)n2)cc1 (stereo not given),9.97%
21,COc1cc(C)ccc1S(=O)(=O)N1CC[C@](C)(O)[C@H](C)C1,7.52%
22,Cc1ccccc1C(O)CNC(=O)Cc1ccc(F)cc1 (stereo not given),5.8%
23,CCOCC(=O)N1CCC(c2nccn2CC2CC2)CC1,-7.18%
24,CCS(=O)(=O)N1Cc2c(Cn3ccnc3)nn(C)c2C1,-2.85%
25,Cc1noc(C)c1CN1CC[C@@H](OCC2CC2)[C@@H](Cc2ccccc2)C1,11.5%
26,CNS(=O)(=O)c1ccccc1N1CCN(C(=O)C(C)C)CC1,4%
27,O=C(c1cnns1)N1CCN(Cc2ccc(F)cc2Cl)CC1,-127%
